According to ChEMBL document CHEMBL1145924 (J Med Chem, 2003):
“And” between values parts separate entries of the source, which are not always exact repeats. Equal entries are not always repeated. One block for each molecule: values may come before it.

Assays:
[1] = target: Histamine H1 receptor (Cavia porcellus) (UniProt P31389); assay: (§1) Equilibrium dissociation constant (pKp) against histamine H1 receptor in guinea pig ileum; format: tissue-based
Cavia porcellus [2] = organism: Cavia porcellus; assay: Apparent pA2 value at 3 nM concentration of mepyramine in guinea pig ileum; format: functional; settings: read-out: pA2 (converted)
Histamine H1 receptor [3] = target: T1, Histamine H1 receptor (Cavia porcellus, UniProt P31389); assay: Effective concentration against histamine H1 receptor in guinea pig ileum; format: tissue-based
[4] = target: Histamine H2 receptor (Cavia porcellus) (UniProt P47747); settings: Cardiac atrium
[5] = target: Histamine H1 receptor (Cavia porcellus) (UniProt P31389); assay: Maximum response (E max) against histamine H1 receptor in guinea pig ileum; format: tissue-based
[6] = target: Histamine H1 receptor (Cavia porcellus) (UniProt P31389); assay: Concentration required for agonistic activity against histamine in guinea pig ileum; format: functional, tissue-based
Histamine H3 receptor = Histamine H3 receptor (Cavia porcellus, UniProt Q9JI35); assay: Tested for Antagonistic activity at histamine H3 receptor in guinea pig ileal longitudinal muscle in the presence of mepyramine at a concentration of 1-3 micro M; format: functional; settings: read-out: pA2 (converted)
Summary of the method: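 Field-stimulated ileal longitudinal muscle (15 V, 0.5 ms, 0.1 Hz), 37 °C, mepyramine 1–3 μM throughout. […] Antagonists used only at concentrations not blocking M3 receptors; apparent pA2 from rightward shift.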

Cavia porcellus [7] = organism: Cavia porcellus; assay: Apparent pA2 value of compound at 3 nM concentration of mepyramine in guinea pig ileum
[8] = target: Muscarinic acetylcholine receptor M3 (Cavia porcellus, UniProt Q8VH26); assay: Antagonistic activity for carbachol induced contractions in guinea pig ileum against Muscarinic acetylcholine receptor M3 in the presence of mepyramine at a concentration of 1-3 micro M; format: functional, tissue-based; settings: read-out: pA2 (converted)
[9] = target: Histamine H1 receptor (Cavia porcellus) (UniProt P31389); assay: Maximum response (E max) against H1 receptor in guinea pig ileum; format: tissue-based
Histamine H1 receptor [10] = target: T1, Histamine H1 receptor; assay: Effective concentration against histamine H1 receptor in endothelium-Denuded rings of guinea pig Aorta
Histamine H1 receptor [11] = target: T1, Histamine H1 receptor; assay: Apparent pA2 value of compound at 10 nM concentration of mepyramine in guinea pig aorta
[12] = target: Histamine H1 receptor (Cavia porcellus) (UniProt P31389); assay: Maximum response (E max) against Histamine H1 receptor in guinea pig ileum; format: tissue-based
Histamine H1 receptor [13] = target: T1, Histamine H1 receptor; assay: Apparent pA2 value of compound at 10 nM concentration of mepyramine in guinea pig aorta; remark: listed apart in the source
Histamine H1 receptor [14] = target: T2, Histamine H1 receptor (Rattus norvegicus, UniProt P31390); assay: Apparent pA2 value of compound at 50 nM concentration of mepyramine in rat aorta; format: functional, tissue-based; settings: read-out: pA2 (converted)
[15] = target: Histamine H1 receptor (Cavia porcellus) (UniProt P31389); assay: Concentration required for agonistic activity against histamine H1 receptor in guinea pig ileum; format: functional, tissue-based
Cavia porcellus [16] = organism: Cavia porcellus; assay: Full pA2 value of compound at 2-100 nM concentration of mepyramine in guinea pig ileum; format: functional; settings: read-out: pA2 (converted)
Histamine H1 receptor [17] = target: T2, Histamine H1 receptor; assay: (§2) Effective concentration against histamine H1 receptor in rat aorta
Histamine H2 receptor = Histamine H2 receptor (Cavia porcellus, UniProt P47747); assay: Tested for inhibition of histamine H2 receptor-induced rise in heart rate in guinea pig right atrium in the presence of mepyramine at a concentration of 0.3 micro M; format: tissue-based, Cardiac atrium
[18] = target: Histamine H1 receptor (Rattus norvegicus) (UniProt P31390); assay: Maximum response (E max) against H1 receptor in rat aorta; format: tissue-based
Cavia porcellus [19] = organism: Cavia porcellus; assay: Full pA2 value of compound at 3-30 nM concentration of mepyramine in guinea pig ileum; format: functional; settings: read-out: pA2 (converted)
Histamine H1 receptor [20] = target: T1, Histamine H1 receptor; assay: Apparent pA2 value of compound at 10 nM concentration of mepyramine in guinea pig aorta; remark: listed apart in the source
Cavia porcellus [21] = organism: Cavia porcellus; assay: as above
Cavia porcellus [22] = organism: Cavia porcellus; assay: Apparent pD2 value of compound at 3 nM concentration of mepyramine in guinea pig ileum; format: functional
Histamine H1 receptor [23] = target: T2, Histamine H1 receptor; assay: as §2; format: tissue-based
[24] = target: Histamine H1 receptor (Cavia porcellus) (UniProt P31389); assay: as §1; format: functional, tissue-based
Cavia porcellus [25] = organism: Cavia porcellus; assay: tissue or blood; settings: Ileum, read-out: pA2 (converted)
Cavia porcellus [26] = organism: Cavia porcellus; assay: Apparent pA2 value of compound at 100 nM concentration of mepyramine in guinea pig aorta

Histamine H3 receptor, sequence (Q9JI35 whole entry): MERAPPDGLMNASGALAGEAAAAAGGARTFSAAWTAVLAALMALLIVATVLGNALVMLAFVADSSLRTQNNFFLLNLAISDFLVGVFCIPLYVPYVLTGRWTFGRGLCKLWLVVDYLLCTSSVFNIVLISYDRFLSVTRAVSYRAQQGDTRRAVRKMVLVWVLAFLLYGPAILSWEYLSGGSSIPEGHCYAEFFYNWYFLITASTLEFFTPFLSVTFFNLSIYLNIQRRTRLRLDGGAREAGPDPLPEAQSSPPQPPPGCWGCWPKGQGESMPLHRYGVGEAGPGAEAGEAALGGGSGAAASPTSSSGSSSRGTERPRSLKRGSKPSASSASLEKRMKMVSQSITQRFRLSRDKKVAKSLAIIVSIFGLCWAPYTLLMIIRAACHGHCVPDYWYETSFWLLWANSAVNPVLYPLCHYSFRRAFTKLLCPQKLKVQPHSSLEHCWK
Histamine H1 receptor (Cavia porcellus), sequence (P31389 whole entry): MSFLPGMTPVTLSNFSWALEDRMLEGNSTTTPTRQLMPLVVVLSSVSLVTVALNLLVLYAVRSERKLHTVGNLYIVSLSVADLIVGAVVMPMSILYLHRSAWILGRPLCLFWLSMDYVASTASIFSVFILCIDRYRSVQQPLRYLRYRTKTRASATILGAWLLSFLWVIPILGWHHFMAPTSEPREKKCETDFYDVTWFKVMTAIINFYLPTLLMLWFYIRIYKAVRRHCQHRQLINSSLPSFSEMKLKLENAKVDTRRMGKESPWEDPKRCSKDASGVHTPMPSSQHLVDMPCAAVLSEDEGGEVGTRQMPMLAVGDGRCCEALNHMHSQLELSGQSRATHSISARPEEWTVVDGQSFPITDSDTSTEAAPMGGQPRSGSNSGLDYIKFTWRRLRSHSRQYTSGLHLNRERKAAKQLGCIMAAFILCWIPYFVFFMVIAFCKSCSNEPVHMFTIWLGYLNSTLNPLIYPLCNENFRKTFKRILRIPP
T1 sequence (P31389 whole entry): as above
Muscarinic acetylcholine receptor M3, sequence (Q8VH26 whole entry): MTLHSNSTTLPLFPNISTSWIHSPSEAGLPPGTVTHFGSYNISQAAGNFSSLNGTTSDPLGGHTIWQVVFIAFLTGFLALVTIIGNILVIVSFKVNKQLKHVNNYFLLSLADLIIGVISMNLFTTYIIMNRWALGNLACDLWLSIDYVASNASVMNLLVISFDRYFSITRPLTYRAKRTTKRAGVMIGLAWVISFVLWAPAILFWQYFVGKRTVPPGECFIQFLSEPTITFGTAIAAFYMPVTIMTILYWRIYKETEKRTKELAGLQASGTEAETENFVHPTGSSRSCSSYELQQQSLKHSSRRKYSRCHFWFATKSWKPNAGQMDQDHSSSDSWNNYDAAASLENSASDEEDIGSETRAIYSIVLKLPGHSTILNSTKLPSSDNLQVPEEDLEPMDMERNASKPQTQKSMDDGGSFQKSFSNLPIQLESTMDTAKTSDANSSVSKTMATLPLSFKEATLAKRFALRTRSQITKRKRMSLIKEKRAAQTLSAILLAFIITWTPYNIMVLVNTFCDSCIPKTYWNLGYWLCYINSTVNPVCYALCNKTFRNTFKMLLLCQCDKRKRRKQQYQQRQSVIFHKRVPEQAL
Histamine H2 receptor (Cavia porcellus), sequence (P47747 whole entry): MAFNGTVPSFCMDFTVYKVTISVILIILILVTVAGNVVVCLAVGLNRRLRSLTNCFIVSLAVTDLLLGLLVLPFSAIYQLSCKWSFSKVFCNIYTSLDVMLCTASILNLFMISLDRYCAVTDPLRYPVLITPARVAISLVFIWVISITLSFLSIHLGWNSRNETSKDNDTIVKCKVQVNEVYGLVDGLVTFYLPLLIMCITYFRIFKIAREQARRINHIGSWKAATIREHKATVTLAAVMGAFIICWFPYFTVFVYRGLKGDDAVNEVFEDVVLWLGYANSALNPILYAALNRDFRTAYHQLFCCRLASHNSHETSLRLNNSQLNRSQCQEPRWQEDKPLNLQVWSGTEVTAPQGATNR
T2 sequence (P31390 whole entry): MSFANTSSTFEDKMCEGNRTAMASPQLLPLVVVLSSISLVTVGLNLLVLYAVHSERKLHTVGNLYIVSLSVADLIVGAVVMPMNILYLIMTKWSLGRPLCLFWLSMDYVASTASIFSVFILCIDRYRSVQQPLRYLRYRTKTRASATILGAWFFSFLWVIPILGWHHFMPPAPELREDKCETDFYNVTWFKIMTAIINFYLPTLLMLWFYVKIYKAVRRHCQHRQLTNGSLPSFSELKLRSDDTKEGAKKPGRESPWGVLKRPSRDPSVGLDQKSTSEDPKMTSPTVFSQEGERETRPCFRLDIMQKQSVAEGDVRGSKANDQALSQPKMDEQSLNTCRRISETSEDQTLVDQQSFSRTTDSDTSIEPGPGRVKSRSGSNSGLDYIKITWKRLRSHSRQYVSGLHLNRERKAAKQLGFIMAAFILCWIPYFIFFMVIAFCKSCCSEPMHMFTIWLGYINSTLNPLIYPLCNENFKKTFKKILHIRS
Histamine H1 receptor (Rattus norvegicus), sequence (P31390 whole entry): as above
Histamine H2 receptor, sequence (P47747 whole entry): as the sequence (P47747 whole entry) above

SMILES: c1ccc(C(CCc2nc(CCNCCc3cccnc3)c[nH]2)c2ccccc2)cc1
Kb (Histamine H3 receptor): > 501 nM | Emax [9]: 64% | EC50 (Histamine H1 receptor [10]): 83.2 nM | pKp [1]: 6.52 | Kb (Histamine H1 receptor [11]): 3.24 nM | Kb [8]: 7080 nM | Kb (Cavia porcellus [2]): 0.851 nM | EC50 (Histamine H1 receptor [3]): 77.6 nM | pD2 [4]: 4.62 | Emax [5]: 64% | Concentration [6]: 10 µM

SMILES: c1ccc(C(CCc2nc(CCNCCc3ccncc3)c[nH]2)c2ccccc2)cc1
Kb (Histamine H3 receptor): > 501 nM | pKp [1]: 6.02 | Kb [8]: 1000 nM | Kb (Cavia porcellus [2]): 1.48 nM | EC50 (Histamine H1 receptor [3]): 115 nM | pD2 [4]: 4.37 | Emax [5]: 78% | Concentration [6]: 10 µM

SMILES: c1ccc(C(CCc2nc(CCNCCc3cnc[nH]3)c[nH]2)c2ccccc2)cc1
Kb (Histamine H3 receptor): > 1000 nM | Emax [12]: 96% | Kb (Histamine H1 receptor [13]): 3.24 nM | Emax [9]: 96% | Kb (Histamine H1 receptor [14]): 9.55 nM | EC50 (Histamine H1 receptor [10]): 9.77 nM | pKp [1]: 7.67 | Concentration [15]: 0.1 µM | Kb [8]: 4790 nM | Kb (Cavia porcellus [16]): 1.48 nM | EC50 (Histamine H1 receptor [3]): 5.5 nM | EC50 (Histamine H1 receptor [17]): 295 nM | EC50 (Histamine H2 receptor): 10 µM | Emax [18]: 56%

SMILES: NCCc1c[nH]c(CCC(c2ccccc2)c2ccccc2)n1
pKp [1]: 6.04 | Concentration [15]: 3 µM | Kb (Cavia porcellus [21]): 0.977 nM | Emax [5]: 100% and 84% | Emax [18]: 50%

SMILES: NCCc1c[nH]cn1 [HISTAMINE]
Kb (Cavia porcellus [25]): 0.851 nM

SMILES: CNCCc1c[nH]c(CCC(c2ccccc2)c2ccccc2)n1
pKp [1]: 6.45 | Kb (Cavia porcellus [26]): 1.78 nM

SMILES: NCCc1cnc(CCC(c2ccccc2)c2ccccc2)[nH]1
EC50 (Histamine H1 receptor [10]): 158 nM

SMILES: CNCCc1cnc(CCC(c2ccccc2)c2ccccc2)[nH]1
EC50 (Histamine H1 receptor [10]): 39.8 nM

Second part, led by results:

pKp [1]: 6.56 | EC50 (Histamine H1 receptor [3]): 24 nM | pD2 [4]: 4.59 | Emax [5]: 84% | Concentration [6]: 10 µM
SMILES: c1ccc(C(CCc2nc(CCNCCCCc3ccncc3)c[nH]2)c2ccccc2)cc1
Kb (Cavia porcellus [2]): 1.12 nM

Kb (Histamine H3 receptor): 10.2 nM | pKp [1]: 6.17 | Kb [8]: 417 nM | EC50 (Histamine H1 receptor [3]): 123 nM | pD2 [4]: 4.12 | Emax [5]: 86% | Concentration [6]: 10 µM
SMILES: c1ccc(C(CCc2nc(CCNCCCCc3c[nH]cn3)c[nH]2)c2ccccc2)cc1
Kb (Cavia porcellus [7]): 1.7 nM

Kb (Histamine H3 receptor): > 316 nM | pKp [1]: 6.61 | Kb [8]: 562 nM | EC50 (Histamine H1 receptor [3]): 26.3 nM | pD2 [4]: 5.25 | Emax [5]: 84% | Concentration [6]: 3 µM
SMILES: c1ccc(C(CCc2nc(CCNCCCCCc3cccnc3)c[nH]2)c2ccccc2)cc1
Kb (Cavia porcellus [2]): 1.48 nM

pKp [1]: 6.88 | EC50 (Histamine H1 receptor [3]): 13.5 nM | pD2 [4]: 4.77 | Emax [5]: 88% | Concentration [6]: 3 µM
SMILES: c1ccc(C(CCc2nc(CCNCCCCc3cccnc3)c[nH]2)c2ccccc2)cc1
Kb (Cavia porcellus [2]): 1.7 nM

Kb (Histamine H3 receptor): 123 nM | pKp [1]: 7.14 | Kb [8]: 776 nM | EC50 (Histamine H1 receptor [3]): 13.5 nM | pD2 [4]: 3.92 | Emax [5]: 95% | Concentration [6]: 0.1 µM
SMILES: c1ccc(C(CCc2nc(CCNCCCc3c[nH]cn3)c[nH]2)c2ccccc2)cc1
Kb (Cavia porcellus [2]): 1.86 nM

Kb (Histamine H3 receptor): > 316 nM | Emax [9]: 80% | pKp [1]: 7.13 | Kb [8]: 457 nM | EC50 (Histamine H1 receptor [3]): 21.4 nM | pD2 [4]: 4.96 | Concentration [6]: 3 µM
SMILES: c1ccc(C(CCc2nc(CCNCCCc3ccccn3)c[nH]2)c2ccccc2)cc1
Kb (Cavia porcellus [7]): 1.66 nM

Kb (Histamine H3 receptor): > 501 nM | Emax [9]: 89% | Kb (Histamine H1 receptor [14]): 6.17 nM | EC50 (Histamine H1 receptor [10]): 14.1 nM | pKp [1]: 7.45 | Kb [8]: 741 nM | EC50 (Histamine H1 receptor [3]): 6.92 nM | EC50 (Histamine H1 receptor [17]): 240 nM | pD2 [4]: 4.78 | Kb (Histamine H1 receptor [20]): 1.62 nM | Emax [5]: 89% | Emax [18]: 65% | Concentration [6]: 3 µM
SMILES: c1ccc(C(CCc2nc(CCNCCCCc3ccccn3)c[nH]2)c2ccccc2)cc1
Kb (Cavia porcellus [19]): 0.661 nM

Kb (Histamine H3 receptor): > 316 nM | pKp [1]: 6.74 | Kb [8]: 513 nM | EC50 (Histamine H1 receptor [3]): 15.5 nM | pD2 [4]: 5.02 | Emax [5]: 83% | Concentration [6]: 3 µM
SMILES: c1ccc(C(CCc2nc(CCNCCCCCc3ccccn3)c[nH]2)c2ccccc2)cc1
Kb (Cavia porcellus [2]): 1.82 nM

pKp [1]: 5.9 | EC50 (Histamine H1 receptor [3]): 95.5 nM | pD2 [4]: 4.12 | Emax [5]: 57% | Concentration [6]: 10 µM
SMILES: c1ccc(C(CCc2nc(CCNCCCCCc3ccncc3)c[nH]2)c2ccccc2)cc1
pD2 (Cavia porcellus [22]): 8.63

pKp [1]: 5.69 | EC50 (Histamine H1 receptor [3]): 269 nM | pD2 [4]: 4.36 | Emax [5]: 48% | Concentration [6]: 10 µM
SMILES: c1ccc(C(CCc2nc(CCNCCCc3ccncc3)c[nH]2)c2ccccc2)cc1
pD2 (Cavia porcellus [22]): 8.49

Kb (Histamine H3 receptor): > 501 nM | EC50 (Histamine H1 receptor [23]): 525 nM | Emax [9]: 92% | Kb (Histamine H1 receptor [14]): 10.5 nM | EC50 (Histamine H1 receptor [10]): 81.3 nM | Kb [8]: 5010 nM | EC50 (Histamine H1 receptor [3]): 21.4 nM | pKp [24]: 7.15 | pD2 [4]: 4.37 | Kb (Histamine H1 receptor [20]): 4.37 nM | Emax [5]: 92% | Emax [18]: 59% | Concentration [6]: 10 µM
SMILES: c1ccc(C(CCc2nc(CCNCCc3ccccn3)c[nH]2)c2ccccc2)cc1
Kb (Cavia porcellus [7]): 1.74 nM

pKp [1]: 6.18 | EC50 (Histamine H1 receptor [3]): 117 nM | pD2 [4]: 4.05 | Emax [5]: 48% | Concentration [6]: 10 µM
SMILES: c1ccc(C(CCc2nc(CCNCCCc3cccnc3)c[nH]2)c2ccccc2)cc1
Kb (Cavia porcellus [2]): 1.82 nM
